According to ChEMBL document CHEMBL1136943, “Nocathiacin analogs: Synthesis and antibacterial activity of novel water-soluble amides” (Bioorg Med Chem Lett, 2009):
Converted amounts (≈) assume the structure as drawn. Values belong to the compound of their own block, whether it stands above or below them.

What was measured:
Staphylococcus aureus [1] = assay: Antibacterial activity against Staphylococcus aureus MB2865 in liquid culture by turbidity method; type: functional
Procedure, shortened: (§1)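 MIC is the lowest concentration giving 100% inhibition of bacterial growth in liquid culture, read by turbidity.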

Staphylococcus aureus [2] = assay: Antibacterial activity against methicillin-resistant Staphylococcus aureus; type: functional
Procedure, shortened: (§2)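 MIC taken as the lowest concentration giving 100% inhibition of bacterial growth in liquid culture, judged by turbidity.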

Enterococcus = assay: Antibacterial activity against vancomycin-resistant Enterococcus; type: functional; procedure, shortened: as §2
Staphylococcus aureus [3] = assay: Antibacterial activity against Staphylococcus aureus infected iv bid dosed mouse model assessed as reduction of colony forming unit in kidney; type: functional
Procedure, shortened: (§3)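 Systemic S. aureus infection mouse model (SATOA). Compounds were given iv; […]. Kidney bacterial burden (cfu) was compared with untreated control. ED99 is the dose giving a reduction of at least 2 log10 cfu in kidney burden.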

[4] = molecular target: T1, Type-2 angiotensin II receptor (Homo sapiens, UniProt P50052); assay: Inhibition of AT2 receptor
T1 sequence (P50052 whole entry): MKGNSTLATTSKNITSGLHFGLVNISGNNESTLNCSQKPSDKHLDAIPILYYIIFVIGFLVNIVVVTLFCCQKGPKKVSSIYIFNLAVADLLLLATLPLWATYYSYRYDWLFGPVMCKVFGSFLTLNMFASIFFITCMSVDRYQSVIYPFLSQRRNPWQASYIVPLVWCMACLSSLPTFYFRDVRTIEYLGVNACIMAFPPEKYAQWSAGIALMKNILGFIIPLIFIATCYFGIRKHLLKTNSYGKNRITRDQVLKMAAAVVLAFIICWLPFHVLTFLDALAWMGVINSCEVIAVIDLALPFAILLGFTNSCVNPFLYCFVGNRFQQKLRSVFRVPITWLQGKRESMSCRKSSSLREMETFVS
Procedure, shortened: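 AT2 IC50 derived from four dose levels per compound, following a published protocol.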

Staphylococcus aureus [5] = assay: Antibacterial activity against methicillin-resistant Staphylococcus aureus COL infected mouse thigh model assessed as reduction of bacterial load at 1 mg/kg, iv, bid after 24 hrs; type: functional
Procedure, shortened: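 Mouse MRSA COL thigh infection, 4 mice per group. Test article given intravenously, 0.2 ml, twice daily. Thighs harvested aseptically 24 h after challenge. Bacterial load compared with untreated controls as log reduction over 24 h.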

[6] = Plasma clearance in rat at 1 mg/kg, iv; type: ADME, organism-based; parameters: dose 1 mg/kg, route intravenous
Procedure, shortened: (§4)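 Single iv dose of 1 mg/kg in EtOH/PEG400/H2O (10:15:75). Clearance was measured in plasma, with steady-state volume of distribution and terminal half-life derived.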

[7] = Plasma clearance in dog at 1 mg/kg, iv; type: ADME, organism-based, Canis lupus familiaris; parameters: dose 1 mg/kg, route intravenous; procedure, shortened: as §4
[8] = Plasma clearance in monkey at 1 mg/kg, iv; type: ADME, organism-based, Macaca mulatta; parameters: dose 1 mg/kg, route intravenous; settings: rhesus monkey; procedure, shortened: as §4
[9] = Volume of distribution in steady state in mouse at 1 mg/kg, iv; type: ADME, organism-based; parameters: dose 1 mg/kg, route intravenous; settings: in vivo, read-out: Vdss; procedure, shortened: as §4
[10] = Volume of distribution in steady state in rat at 1 mg/kg, iv; type: ADME, organism-based; parameters: dose 1 mg/kg, route intravenous; settings: in vivo, read-out: Vdss; procedure, shortened: as §4
[11] = Volume of distribution in steady state in dog at 1 mg/kg, iv; type: ADME, organism-based, Canis lupus familiaris; parameters: dose 1 mg/kg, route intravenous; settings: in vivo, read-out: Vdss; procedure, shortened: as §4
[12] = Volume of distribution in steady state in monkey at 1 mg/kg, iv; type: ADME, organism-based, Macaca mulatta; parameters: dose 1 mg/kg, route intravenous; settings: rhesus monkey, in vivo, read-out: Vdss; procedure, shortened: as §4
[13] = Terminal half life in mouse at 1 mg/kg, iv; type: ADME, organism-based; parameters: dose 1 mg/kg, route intravenous; settings: in vivo, read-out: beta t1/2 (converted); procedure, shortened: as §4
[14] = Terminal half life in rat at 1 mg/kg, iv; type: ADME, organism-based; parameters: dose 1 mg/kg, route intravenous; settings: in vivo, read-out: beta t1/2 (converted); procedure, shortened: as §4
[15] = Terminal half life in dog at 1 mg/kg, iv; type: ADME, organism-based, Canis lupus familiaris; parameters: dose 1 mg/kg, route intravenous; settings: in vivo, read-out: beta t1/2 (converted); procedure, shortened: as §4
[16] = Terminal half life in monkey at 1 mg/kg, iv; type: ADME, organism-based, Macaca mulatta; parameters: dose 1 mg/kg, route intravenous; settings: rhesus monkey, in vivo, read-out: beta t1/2 (converted); procedure, shortened: as §4
Cytochrome P450 2C9 = Cytochrome P450 2C9 (Homo sapiens, UniProt P11712); assay: Inhibition of CYP2C9; type: ADME
Cytochrome P450 2C9, sequence (P11712 whole entry): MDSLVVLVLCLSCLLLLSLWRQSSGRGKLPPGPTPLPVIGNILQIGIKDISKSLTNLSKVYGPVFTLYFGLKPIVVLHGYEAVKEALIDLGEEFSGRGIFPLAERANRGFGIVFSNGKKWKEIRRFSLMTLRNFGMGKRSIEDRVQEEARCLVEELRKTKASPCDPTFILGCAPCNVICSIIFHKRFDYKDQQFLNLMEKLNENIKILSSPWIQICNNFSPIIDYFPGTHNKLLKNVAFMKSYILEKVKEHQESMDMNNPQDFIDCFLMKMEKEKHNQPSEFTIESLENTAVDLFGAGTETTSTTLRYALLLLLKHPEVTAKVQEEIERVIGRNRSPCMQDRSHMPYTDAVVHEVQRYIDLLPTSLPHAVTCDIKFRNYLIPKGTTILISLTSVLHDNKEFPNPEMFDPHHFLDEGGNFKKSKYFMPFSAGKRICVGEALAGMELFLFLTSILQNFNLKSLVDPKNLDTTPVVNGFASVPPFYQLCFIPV

Cytochrome P450 2D6 = Cytochrome P450 2D6 (Homo sapiens, UniProt P10635); assay: Inhibition of CYP2D6; type: ADME
Cytochrome P450 2D6, sequence (P10635 whole entry): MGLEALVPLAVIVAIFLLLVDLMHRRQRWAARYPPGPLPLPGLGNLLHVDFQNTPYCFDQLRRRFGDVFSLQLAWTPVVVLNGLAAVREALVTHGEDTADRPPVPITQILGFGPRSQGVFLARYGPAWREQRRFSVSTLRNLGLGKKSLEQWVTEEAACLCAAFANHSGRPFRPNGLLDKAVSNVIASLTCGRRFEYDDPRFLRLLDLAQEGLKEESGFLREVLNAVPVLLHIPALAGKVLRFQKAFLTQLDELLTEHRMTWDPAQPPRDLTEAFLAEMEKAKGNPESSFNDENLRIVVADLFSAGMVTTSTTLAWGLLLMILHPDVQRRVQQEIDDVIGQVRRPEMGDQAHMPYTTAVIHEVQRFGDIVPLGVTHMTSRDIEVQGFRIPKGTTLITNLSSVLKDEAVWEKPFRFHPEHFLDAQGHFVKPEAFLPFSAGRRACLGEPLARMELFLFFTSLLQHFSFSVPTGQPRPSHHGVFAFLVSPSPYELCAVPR

Cytochrome P450 3A4 = Cytochrome P450 3A4 (Homo sapiens, UniProt P08684); assay: Inhibition of CYP3A4; type: ADME
Cytochrome P450 3A4, sequence (P08684 whole entry): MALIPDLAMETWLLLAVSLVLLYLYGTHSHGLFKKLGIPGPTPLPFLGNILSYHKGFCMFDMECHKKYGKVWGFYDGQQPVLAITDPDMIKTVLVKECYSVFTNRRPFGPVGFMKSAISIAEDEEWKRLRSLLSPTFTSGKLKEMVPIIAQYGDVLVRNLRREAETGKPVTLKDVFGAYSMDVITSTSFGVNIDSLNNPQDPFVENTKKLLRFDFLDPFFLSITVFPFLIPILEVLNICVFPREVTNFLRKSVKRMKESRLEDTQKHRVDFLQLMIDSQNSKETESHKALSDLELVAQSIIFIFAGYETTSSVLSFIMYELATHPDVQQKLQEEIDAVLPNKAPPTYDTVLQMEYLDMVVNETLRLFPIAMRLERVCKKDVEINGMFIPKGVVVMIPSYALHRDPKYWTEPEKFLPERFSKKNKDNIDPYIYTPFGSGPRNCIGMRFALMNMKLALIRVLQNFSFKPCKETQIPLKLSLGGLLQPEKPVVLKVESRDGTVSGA

Cytochrome P450 2C8 = molecular target: T2, Cytochrome P450 2C8 (Homo sapiens, UniProt P10632); assay: Inhibition of CYP2C8; type: ADME
T2 sequence (P10632 whole entry): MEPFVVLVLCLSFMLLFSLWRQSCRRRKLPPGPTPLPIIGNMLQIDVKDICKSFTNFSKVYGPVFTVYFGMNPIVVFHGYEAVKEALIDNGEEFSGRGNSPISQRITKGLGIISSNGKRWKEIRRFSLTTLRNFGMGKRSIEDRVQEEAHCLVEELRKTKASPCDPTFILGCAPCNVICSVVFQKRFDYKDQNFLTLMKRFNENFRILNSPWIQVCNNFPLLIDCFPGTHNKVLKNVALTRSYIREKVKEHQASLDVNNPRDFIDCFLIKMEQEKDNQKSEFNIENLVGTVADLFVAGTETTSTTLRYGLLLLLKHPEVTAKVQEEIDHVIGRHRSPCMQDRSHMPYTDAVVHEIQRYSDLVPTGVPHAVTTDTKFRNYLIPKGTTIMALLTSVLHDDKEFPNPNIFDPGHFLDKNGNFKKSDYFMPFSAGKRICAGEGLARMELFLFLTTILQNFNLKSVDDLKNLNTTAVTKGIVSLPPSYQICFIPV

[17] = molecular target: T3, Nuclear receptor subfamily 1 group I member 2 (Homo sapiens, UniProt O75469); assay: Activity at human PXR
T3 sequence (O75469 whole entry): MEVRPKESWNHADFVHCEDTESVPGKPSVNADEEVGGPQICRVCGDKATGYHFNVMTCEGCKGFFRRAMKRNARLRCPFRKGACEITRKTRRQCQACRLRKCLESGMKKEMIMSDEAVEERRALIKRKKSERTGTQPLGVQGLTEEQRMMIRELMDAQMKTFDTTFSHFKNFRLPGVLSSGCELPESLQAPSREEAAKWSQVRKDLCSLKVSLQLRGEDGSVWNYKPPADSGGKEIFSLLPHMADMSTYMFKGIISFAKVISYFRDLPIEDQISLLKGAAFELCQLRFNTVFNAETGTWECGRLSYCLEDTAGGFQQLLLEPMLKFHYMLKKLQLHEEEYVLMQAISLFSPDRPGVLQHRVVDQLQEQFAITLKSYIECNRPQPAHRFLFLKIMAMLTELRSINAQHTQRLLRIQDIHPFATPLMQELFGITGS

Cytochrome P450 1A2 = molecular target: T4, Cytochrome P450 1A2 (Homo sapiens, UniProt P05177); assay: Inhibition of CYP1A2; type: ADME
T4 sequence (P05177 whole entry): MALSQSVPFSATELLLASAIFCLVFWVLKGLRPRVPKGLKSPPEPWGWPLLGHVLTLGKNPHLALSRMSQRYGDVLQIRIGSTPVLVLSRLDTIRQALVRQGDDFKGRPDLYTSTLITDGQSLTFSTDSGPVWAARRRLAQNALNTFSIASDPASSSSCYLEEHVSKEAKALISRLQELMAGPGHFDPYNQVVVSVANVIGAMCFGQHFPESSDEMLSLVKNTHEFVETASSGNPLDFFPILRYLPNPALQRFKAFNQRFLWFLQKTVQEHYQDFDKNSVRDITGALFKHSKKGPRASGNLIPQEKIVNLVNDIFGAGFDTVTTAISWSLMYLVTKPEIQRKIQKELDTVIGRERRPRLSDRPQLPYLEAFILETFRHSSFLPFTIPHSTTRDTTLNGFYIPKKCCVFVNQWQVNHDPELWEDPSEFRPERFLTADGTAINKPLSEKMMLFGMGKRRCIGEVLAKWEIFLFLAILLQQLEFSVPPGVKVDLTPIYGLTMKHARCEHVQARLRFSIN

Cytochrome P450 2C19 = Cytochrome P450 2C19 (Homo sapiens, UniProt P33261); assay: Inhibition of CYP2C19; type: ADME
Cytochrome P450 2C19, sequence (P33261 whole entry): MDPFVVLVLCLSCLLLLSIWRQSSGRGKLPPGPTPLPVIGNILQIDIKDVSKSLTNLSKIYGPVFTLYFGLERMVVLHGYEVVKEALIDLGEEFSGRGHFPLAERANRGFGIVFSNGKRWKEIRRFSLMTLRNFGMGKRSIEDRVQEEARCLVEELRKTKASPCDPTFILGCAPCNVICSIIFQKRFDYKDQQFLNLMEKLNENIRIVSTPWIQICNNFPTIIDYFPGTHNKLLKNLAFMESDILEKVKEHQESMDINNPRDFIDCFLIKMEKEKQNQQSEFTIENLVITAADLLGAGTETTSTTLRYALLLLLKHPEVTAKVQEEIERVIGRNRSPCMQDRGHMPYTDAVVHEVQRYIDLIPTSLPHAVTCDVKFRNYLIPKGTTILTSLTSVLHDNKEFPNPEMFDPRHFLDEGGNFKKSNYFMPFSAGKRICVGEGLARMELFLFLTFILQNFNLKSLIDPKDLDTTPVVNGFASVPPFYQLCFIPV

Streptococcus pneumoniae = assay: Antibacterial activity against Streptococcus pneumoniae CL2883 in liquid culture by turbidity method; type: functional; procedure, shortened: as §1
Enterococcus faecalis = assay: Antibacterial activity against Enterococcus faecalis C21560 in liquid culture by turbidity method; type: functional; procedure, shortened: as §1
Staphylococcus aureus [18] = assay: Antibacterial activity against Staphylococcus aureus infected in mouse model assessed as reduction of >= 2 log 10 cfu kidney burden; type: functional; procedure, shortened: as §3
Staphylococcus aureus [19] = assay: Antibacterial activity against Staphylococcus aureus infected in mouse model assessed as reduction of kidney burden at 0.5 mg/kg, iv relative to control; type: functional; procedure, shortened: as §3
Staphylococcus aureus [20] = assay: Antibacterial activity against Staphylococcus aureus infected in mouse model assessed as reduction of kidney burden iv relative to control

SMILES: CO/C(C)=C1/NC(=O)[C@H]([C@@H](C)O)NC(=O)c2csc(n2)-c2cc(OC)c(-c3nc(C(=O)NCCCN4CCOCC4)cs3)nc2-c2csc(n2)[C@@H]2COC(=O)c3c4c5c(cccc5n3O)COC(=O)[C@@H](O[C@H]3C[C@](C)(O)[C@H](N(C)C)[C@H](C)O3)[C@@H](OC4)[C@H](NC(=O)c3csc1n3)c1nc(cs1)C(=O)N2
- MIC (Staphylococcus aureus [1]): 0.01 µg/mL (≈ 6.62 nM)
- MIC (Staphylococcus aureus [2]): 0.00095 µg/mL (≈ 0.629 nM)
- MIC (Enterococcus): 0.06 µg/mL (≈ 39.7 nM)
- ED99 (Staphylococcus aureus [3]): 0.27 mg/kg
- IC50 [4]: 5.07 µM
- Activity (Staphylococcus aureus [5]): 1.22
- clearance [6]: 51.3 mL/min/kg
- clearance [7]: 15.6 mL/min/kg
- clearance [8]: 15 mL/min/kg
- Vd [9]: 18.7 L/kg
- Vd [10]: 15.5 L/kg
- Vd [11]: 3.3 L/kg
- Vd [12]: 1.2 L/kg
- half-life [13]: 5 h
- half-life [14]: 6.4 h
- half-life [15]: 5.4 h
- half-life [16]: 6.5 h
- IC50 (Cytochrome P450 2C9): ≥ 100 µM
- IC50 (Cytochrome P450 2D6): ≥ 100 µM
- IC50 (Cytochrome P450 3A4): ≥ 100 µM
- IC50 (Cytochrome P450 2C8): 71 µM
- Activity [17]: Not Active
- IC50 (Cytochrome P450 1A2): ≥ 100 µM
- IC50 (Cytochrome P450 2C19): ≥ 100 µM

- MIC (Staphylococcus aureus [1]): 0.015 µg/mL (≈ 9.94 nM)
- MIC (Streptococcus pneumoniae): 0.00095 µg/mL (≈ 0.63 nM)
- MIC (Enterococcus faecalis): 0.12 µg/mL (≈ 79.5 nM)
- IC50 [4]: < 0.01 µM
SMILES: CO/C(C)=C1/NC(=O)[C@H]([C@@H](C)O)NC(=O)c2csc(n2)-c2cc(O)c(-c3nc(C(=O)NCCCN4CCN(C)CC4)cs3)nc2-c2csc(n2)[C@@H]2COC(=O)c3c4c5c(cccc5n3O)COC(=O)[C@@H](O[C@H]3C[C@](C)(O)[C@H](N(C)C)[C@H](C)O3)[C@@H](OC4)[C@H](NC(=O)c3csc1n3)c1nc(cs1)C(=O)N2
- ED99 (Staphylococcus aureus [18]): 0.13 mg/kg
- Activity (Staphylococcus aureus [19]): 5.8

- MIC (Staphylococcus aureus [1]): 0.011 µg/mL (≈ 7.35 nM)
- MIC (Streptococcus pneumoniae): 0.007 µg/mL (≈ 4.68 nM)
- MIC (Enterococcus faecalis): 0.016 µg/mL (≈ 10.7 nM)
- IC50 [4]: 0.26 µM
SMILES: CO/C(C)=C1/NC(=O)[C@H]([C@@H](C)O)NC(=O)c2csc(n2)-c2cc(O)c(-c3nc(C(=O)NCCCN4CCOCC4)cs3)nc2-c2csc(n2)[C@@H]2COC(=O)c3c4c5c(cccc5n3O)COC(=O)[C@@H](O[C@H]3C[C@](C)(O)[C@H](N(C)C)[C@H](C)O3)[C@@H](OC4)[C@H](NC(=O)c3csc1n3)c1nc(cs1)C(=O)N2
- ED99 (Staphylococcus aureus [18]): 0.24 mg/kg
- Activity (Staphylococcus aureus [20]): 4.68
